Screening data (PubChem)
HKDC1 inh: blocks human hexokinase HKDC1 activity. recombinant HKDC1, G6PDH/diaphorase resazurin coupled fluorescence. inhibition, % at 20 µM. 340,000 tested, 0.16% active;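 active means inhibition above about 35% when tested at 20 µM, limit read from the data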;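 further: plate controls were DMSO wells with enzyme for no effect and DMSO wells lacking enzyme for full effect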
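test system = in-house recombinant HK5 (HKDC1) enzyme | amount = HKDC1 at 5 µg/mL | control set = DMSO-enzyme wells negative, buffer-substituted wells positive | compound = one dose of 20 µM, 1% DMSO | schedule = reaction time 90 min, room temperature, protected from light | technique = resorufin fluorescence at 613 nm | reagent = glucose with 1 mM ATP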
UCH37 DUB inh: blocks the human deubiquitinase UCH37 | Q9Y5K5 | inhibition, % (concentration not given with the values) | 330,000 tested, 0.33% active | purified proteasome/UCH37, Ub-AMC cleavage fluorescence | AID 588478;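 active means mean inhibition over replicate wells above about 20%, limit read from the data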;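 further: 0% = compound-free wells with enzyme and 100% = wells lacking proteasome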
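Reagent: Ub-AMC substrate; assay system: Proteasome-associated human UCH37 deubiquitinase; controls: no-proteasome and no-compound wells; read-out: % inhibition of Ub-AMC cleavage fluorescence; timing: 30 min preincubation with enzyme, 25 min cleavage at room temperature; signal: AMC fluorescence from Ub-AMC cleavage, excitation 355 nm, emission 460 nm; buffer or medium: Tris-HCl pH 7.4 plus ovalbumin, ATP-MgCl2, DTT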
TDP2 absorb: TDP2 (human) inhibition, absorbance primary screen; inhibition, % at 12.8 µM; 370,000 tested, 0.34% active; recombinant TDP2, T5PNP hydrolysis, p-nitrophenol absorbance 415 nm; O95551;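 active means inhibition above the mean of all tested compounds plus 3 SD, set per campaign, cut at about 25% in these data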;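 further: 0% = DMSO with enzyme and 100% = buffer with substrate but no TDP2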
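Incubation: 2 h at 37 °C; Test system: recombinant human TDP2; Quantity: enzyme 120 nM; Read-out basis: percent inhibition; Medium: 50 mM Tris-HCl pH 7.5 with Mg2+, KCl, DTT, BSA; Repeats: single replicate; Compound: 12.8 µM single point, 1% DMSO; Signal: epi absorbance; Reagent: 5 mM T5PNP chromogenic substrate; Benchmarks: no-enzyme high, DMSO-plus-enzyme low.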
GSTO1 inh: blocks human GSTO1 in RBBP9 counter-screen; P78417; inhibition, % at 5.96 µM; 300,000 tested, 1.1% active; recombinant GSTO1, activity-based probe fluorescence polarization; AID 1974;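 active means inhibition above the campaign mean inhibition plus 3 SD, cut at about 35% in these data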;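 further: 0% = GSTO1-1 with DMSO and 100% = wells lacking GSTO1-1 enzyme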
PAD4 FP inh: blocks human protein arginine deiminase 4. Q9UM07. recombinant PAD4, RCA probe fluorescence polarization. inhibition, % at 6.36 µM. 330,000 tested, 0.41% active. AID 485272;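 active means percent inhibition above a cutoff equal to the mean of all tested compounds plus 3 SD, cut at about 15% in these data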;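 further: 0% = PAD4 with RCA probe and DMSO and 100% = probe without PAD4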
Target sequence (Q9UM07 whole entry, looked up): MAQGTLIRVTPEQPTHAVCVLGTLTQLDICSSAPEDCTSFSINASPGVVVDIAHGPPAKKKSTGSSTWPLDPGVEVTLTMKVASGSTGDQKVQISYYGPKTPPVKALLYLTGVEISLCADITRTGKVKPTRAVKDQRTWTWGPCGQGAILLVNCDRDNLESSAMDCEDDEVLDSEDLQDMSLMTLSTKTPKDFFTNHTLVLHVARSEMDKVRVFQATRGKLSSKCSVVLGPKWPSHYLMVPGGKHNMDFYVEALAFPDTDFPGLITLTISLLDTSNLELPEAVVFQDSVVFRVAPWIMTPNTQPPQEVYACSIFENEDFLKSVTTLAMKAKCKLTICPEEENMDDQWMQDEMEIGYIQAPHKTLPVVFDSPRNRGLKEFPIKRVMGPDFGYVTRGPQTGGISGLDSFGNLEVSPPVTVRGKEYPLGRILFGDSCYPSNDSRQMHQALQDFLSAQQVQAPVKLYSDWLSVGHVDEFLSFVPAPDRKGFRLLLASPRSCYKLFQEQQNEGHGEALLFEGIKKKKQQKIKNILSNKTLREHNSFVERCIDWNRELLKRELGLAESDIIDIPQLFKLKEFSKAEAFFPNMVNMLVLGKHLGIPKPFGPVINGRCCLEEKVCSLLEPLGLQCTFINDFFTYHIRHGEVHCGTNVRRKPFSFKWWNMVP
Fh CTSL1 inh: counter-screen for PFM18AAP inhibitors: inhibitors of F. hepatica cathepsin L1; AID 1906; 300,000 tested, 0.49% active; inhibition, % at 5.96 µM; recombinant F. hepatica cathepsin L1, Z-Leu-Arg-MCA fluorescence;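 active means inhibition above the mean of all tested compounds plus 3 SD, set per screening campaign, cut at about 17% in these data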;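 further: 0% = plate median of test compound wells and 100% = 1 µM Z-Phe-Ala-diazomethylketone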
HKDC1 act conf2: HKDC1 (human) activation, single-dose confirmed; inhibition, % at 20 µM; recombinant HKDC1, G6PDH/diaphorase resazurin fluorescence; hits give low values; 740 tested, 14% active; AID 504708; shares compounds with HKDC1 inh;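 active means inhibition at or below a set negative limit, negative inhibition meaning the enzyme was activated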
Numbers without * were called inactive. Compounds with a hit are over-represented: about 1.6% of the library has one in this group of screens.

Results for CC(=NOCc1ccccc1C#N)c1cc2ccccc2o1 ?
UCH37 DUB inh: -0.8

Results for Cc1ccc(SCc2cc(=O)[nH]c(N=C(N)Nc3ccccc3Sc3ccccc3)n2)cc1 ?
UCH37 DUB inh: 3.4

What do the screens show for `Cn1ccc(C(=O)NN=Cc2c[nH]c3ccccc23)n1`?
UCH37 DUB inh: 7.5

How did CC(=O)Nc1ccc(S(=O)(=O)NCCC(=O)OC(C)C(=O)c2ccc(C)cc2)cc1 (centres undefined) do in these assays?
HKDC1 inh: 35.4*; UCH37 DUB inh: -0.6; TDP2 absorb: 0.9; GSTO1 inh: 6.8; PAD4 FP inh: 4.9; Fh CTSL1 inh: -17.0; HKDC1 act conf2: -15.8

What do the screens show for `COc1cc(/C=C2\SC(c3ccccc3)=NC2=O)cc(Cl)c1O`?
HKDC1 inh: 49.4*; UCH37 DUB inh: 3.5; TDP2 absorb: 4.0; HKDC1 act conf2: 23.8

What do the screens show for `Cn1cccc1C=Nn1c(-c2ccccc2)n[nH]c1=S`?
UCH37 DUB inh: 2.0

What do the screens show for `Cc1ccc(N2C(=O)c3cccc4c(N)ccc(c34)C2=O)c2cccnc12`?
HKDC1 inh: 7.4; UCH37 DUB inh: 11.0; TDP2 absorb: -1.3; GSTO1 inh: -20.9; PAD4 FP inh: -21.0; Fh CTSL1 inh: 1.7

What do the screens show for `O=C1c2ccccc2-c2onc3ccc(Oc4ccccc4)c1c23`?
HKDC1 inh: 34.4; UCH37 DUB inh: 5.4; TDP2 absorb: 17.6; GSTO1 inh: 6.4; PAD4 FP inh: -43.1; Fh CTSL1 inh: 5.5; HKDC1 act conf2: 28.2

Results for CCN(CC)S(=O)(=O)c1cccc(C(=O)NN=C(C)c2ccc(O)cc2O)c1 ?
UCH37 DUB inh: -4.0

What do the screens show for `COC(=O)C1=C(C)N(Cc2ccc(C)cc2)C(=O)/C1=C\c1ccc(O)c(OC)c1`?
HKDC1 inh: 15.2; UCH37 DUB inh: 3.6; TDP2 absorb: 3.1; GSTO1 inh: 34.2; PAD4 FP inh: -6.2; Fh CTSL1 inh: 1.6

How did COc1cc(/C=C2\SC(=S)N(c3cccnc3)C2=O)ccc1O do in these assays?
HKDC1 inh: 38.2*; TDP2 absorb: -5.2; GSTO1 inh: -7.7; PAD4 FP inh: 1.6; Fh CTSL1 inh: 5.5; HKDC1 act conf2: 0.7

What do the screens show for `CC1COCC(C)N1C1=C(Cl)C(=O)c2ccccc2C1=O` (centres undefined)?
HKDC1 inh: 37.9*; TDP2 absorb: 22.0; HKDC1 act conf2: 43.5

What do the screens show for `Oc1ccc2ccccc2c1C=Nc1ccccc1Br`?
HKDC1 inh: 37.6*; UCH37 DUB inh: 1.4; TDP2 absorb: -12.4; GSTO1 inh: 26.5; PAD4 FP inh: -7.6; Fh CTSL1 inh: -1.1; HKDC1 act conf2: 9.6

Results for Cc1ccc(-c2ccc(/C=C3\C(=O)ON=C3c3ccccc3)o2)c([N+](=O)[O-])c1 ?
HKDC1 inh: 42.5*; UCH37 DUB inh: 17.6; TDP2 absorb: 12.9; GSTO1 inh: 30.7; PAD4 FP inh: -6.2; Fh CTSL1 inh: 2.9; HKDC1 act conf2: 10.4

Results for CCCCCCCCCC(=O)NNC(=O)c1c(O)c2ccccc2n(CC)c1=O ?
HKDC1 inh: -40.8; UCH37 DUB inh: -11.4; TDP2 absorb: -4.7; GSTO1 inh: -3.3; PAD4 FP inh: -2.6; Fh CTSL1 inh: -0.5; HKDC1 act conf2: -21.2

How did CC(=NO)C(C)=NNC(=O)c1ccccn1 do in these assays?
UCH37 DUB inh: 4.2

Results for COC(=O)c1ccc2c(c1)C(C)(C)C(/C=C/c1ccccc1O)=[N+]2C ?
HKDC1 inh: 38.3*; UCH37 DUB inh: inactive; TDP2 absorb: 0.5; GSTO1 inh: -200.1; PAD4 FP inh: -114.4; Fh CTSL1 inh: -0.6; HKDC1 act conf2: 7.0

What do the screens show for `COc1cc(/C=C2/C(=O)NN(c3ccc(Cl)c(Cl)c3)C2=O)cc([N+](=O)[O-])c1O`?
HKDC1 inh: 49.6*; UCH37 DUB inh: 21.6*; TDP2 absorb: -11.8; GSTO1 inh: 17.1; PAD4 FP inh: -5.3; Fh CTSL1 inh: 1.4; HKDC1 act conf2: 33.1

Results for COc1ccc(C=c2sc3nc(=O)c(C)nn3c2=O)c(OC)c1 ?
UCH37 DUB inh: 1.5

Results for O=C(O)c1[nH]c2ccccc2c1C(c1cc(Cl)cc([N+](=O)[O-])c1O)c1c(C(=O)O)[nH]c2ccccc12 ?
HKDC1 inh: 37.8*; UCH37 DUB inh: 12.9; TDP2 absorb: 22.8; GSTO1 inh: 73.8*; PAD4 FP inh: 2.2; Fh CTSL1 inh: -1.7; HKDC1 act conf2: 32.1

How did COc1ccc(/C=C/C(=O)NC(=S)NNC(=O)c2cnccn2)cc1 do in these assays?
HKDC1 inh: -40.3; TDP2 absorb: -1.3; GSTO1 inh: 6.3; PAD4 FP inh: 0.5; Fh CTSL1 inh: 2.8; HKDC1 act conf2: -58.3*

What do the screens show for `Cc1nn(-c2ccccc2)c(Cl)c1C=NNC(N)=O`?
UCH37 DUB inh: 1.3

How did CCOC(=O)C(C#N)=NNc1ccccc1OC do in these assays?
UCH37 DUB inh: 1.8

What do the screens show for `O=C(NCC(c1ccco1)N1CCOCC1)c1ccc(F)cc1` (centres undefined)?
HKDC1 inh: -0.6; UCH37 DUB inh: 1.6; TDP2 absorb: -1.9; GSTO1 inh: 0.2; PAD4 FP inh: -2.0; Fh CTSL1 inh: -0.8

Results for CCCN(C(=O)Cn1ncc2c(=O)oc3ccccc3c21)c1cccc(C)c1 ?
HKDC1 inh: -3.3; UCH37 DUB inh: -0.3; TDP2 absorb: -3.5; GSTO1 inh: 2.7; PAD4 FP inh: 0.8; Fh CTSL1 inh: 1.7

What do the screens show for `O=C1/C(=C\c2ccc(-c3ccccc3[N+](=O)[O-])o2)C(c2ccccc2)=NN1c1ccccc1`?
HKDC1 inh: 42.3*; UCH37 DUB inh: 9.0; TDP2 absorb: -2.0; GSTO1 inh: -0.8; PAD4 FP inh: -10.0; Fh CTSL1 inh: -3.7; HKDC1 act conf2: 2.5

Results for CC1(C)CC[C@]2(C(=O)n3ccnc3)CC[C@]3(C)[C@H](C(=O)C=C4[C@@]5(C)C=C(C#N)C(=O)C(C)(C)[C@@H]5CC[C@]43C)[C@@H]2C1 ?
HKDC1 inh: 47.9*; TDP2 absorb: 4.2; HKDC1 act conf2: 33.3

How did Cc1cc(=O)n(Cc2ccccc2)c(O)c1C#N do in these assays?
HKDC1 inh: 3.6; UCH37 DUB inh: -5.7; TDP2 absorb: 1.6; GSTO1 inh: 6.3; PAD4 FP inh: -22.3; Fh CTSL1 inh: -6.6

How did Cc1ccccc1/C=C/C(=O)c1ccc([N+](=O)[O-])o1 do in these assays?
HKDC1 inh: 46.5*; UCH37 DUB inh: -1.3; TDP2 absorb: 2.6; GSTO1 inh: 24.4; PAD4 FP inh: 0.5; Fh CTSL1 inh: 2.9; HKDC1 act conf2: 36.0
